The source made the active and inactive calls.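 How the source made its calls: active means change in binding activity of 20% or more in either direction; inactive means change in binding activity under 20%.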

The experiment concerns HepG2 proliferation, sulforhodamine B absorbance, 7-10 days. Kind of experiment: growth effect on ER-negative hepatoma cells – cell-based, absorbance, HepG2, counter-screen for AHR activator project, late-stage follow-up (AID 602173). As to conditions: at 10 µM. An outline of the steps: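 Material: Human hepatoma HepG2 cells, estrogen receptor-negative | Amount: 2,000 cells per well | Doses: One dose, 10 µM compound | Times: 24 h pre-culture, 37 °C exposure | Measured by: SRB absorbance at 490 nm, 650 nm corrected | Read-out: Stained cell mass as percent of DMSO-treated wells, negative for inhibition | Control set: DMSO-treated wells as vehicle reference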
Background: A counterscreen serves to expose hits that act by an unwanted route or on another target.
For the compound `Cc1csc(SCC(=O)Nc2ccc(Cl)cn2)n1`, the proliferation change, negative = inhibition was 12.2% (inactive).
Then `CCOc1ccc(-c2cc(C)n3nc(C(N)=O)cc3n2)cc1`, with 11.8% (inactive).
`Cn1c(C(=O)N2CCC(C(N)=O)CC2)cc2cc(Cl)ccc21`: the proliferation change, negative = inhibition is 3.8% (inactive).
To `Cc1ccc(-c2cc(-c3cccs3)[nH]n2)c(O)c1` belongs -97.5%; to `Cc1nnc(N2C(=O)c3cccc4c([N+](=O)[O-])ccc(c34)C2=O)s1`, -12.8% (inactive); to `CCOC(=O)Cc1cc(-c2ccc(O)cc2)nc2ccc3ccccc3c12`, -29%.
To `COc1ccc(NC(=O)c2cccc3c(Br)cccc23)cc1` belongs -38.5%; to `Cc1c(-c2ccn[nH]2)cc(NC(=O)c2ccc(Cl)cc2)c(=O)n1N`, -6% (inactive); to `Cc1nc(N)nc(Nc2ccc(Cl)cc2)c1Br`, -19.5% (inactive).
Then `COc1ccccc1NC(=O)c1ccc(C(=O)Nc2ccccc2OC)nc1`, with -49.8%.

The values above are taken from PubChem BioAssay AID602173 (The Scripps Research Institute Molecular Screening Center, 2012).
